In ChEMBL document CHEMBL5257020, “Discovery of a 9-mer Cationic Peptide (LTX-315) as a Potential First in Class Oncolytic Peptide” (J Med Chem, 2016):
Where a SMILES comes first, the peptide text is derived from it. [ ]: non-standard residue; d: D form. ξ: configuration not given here. ξDip = NC(C(=O)O)C(c1ccccc1)c1ccccc1

Legend:
[1] = Drug uptake in Beagle dog Red blood cells at 60 mins by LC-MS/MS analysis; type: ADME, cell-based, Canis lupus familiaris; conditions: erythrocyte, 1 h
Summary of the method: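 Pooled fresh whole blood (≥3 male and 3 female human, beagle dog or rat donors) spiked to 200 ng/mL. Incubated ~37 °C on rotary mixer over 0–120 min. Hematocrit determined. Blood and plasma analysed by LC–MS/MS. Blood/plasma ratio = Cb/C. Cell association = {[C(1 − H)]/Cb} × 100. Values at 60 min, mean of two independent measurements.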

Cytochrome P450 2C19 = Cytochrome P450 2C19 (Homo sapiens, UniProt P33261); test: Inhibition of CYP2C19 in human liver microsomes using (S)-mephenytoin as substrate assessed as reduction in substrate hydroxylation incubated for 5 mins in presence of beta-NADPH measured by LC-MS/MS analysis; type: ADME, Microsome
Summary of the method: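 Pooled human liver microsomes (50 donors) in 100 mM phosphate, pH 7.4, with 2 mM β-NADPH. Protein 0.1 mg/mL (2A6, 2C8, 2C9, 2E1, 3A4) or 0.3 mg/mL (1A2, 2B6, 2C19, 2D6). Test article 0–100 μM final, preincubated ~37 °C 5 or 30 min before isoform-selective substrate. Quenched in methanol with internal standard. Metabolite measured by LC–MS/MS against standard curve. Duplicates, with selective inhibitor positive controls.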

Cytochrome P450 2C19, sequence (P33261 whole entry, canonical isoform): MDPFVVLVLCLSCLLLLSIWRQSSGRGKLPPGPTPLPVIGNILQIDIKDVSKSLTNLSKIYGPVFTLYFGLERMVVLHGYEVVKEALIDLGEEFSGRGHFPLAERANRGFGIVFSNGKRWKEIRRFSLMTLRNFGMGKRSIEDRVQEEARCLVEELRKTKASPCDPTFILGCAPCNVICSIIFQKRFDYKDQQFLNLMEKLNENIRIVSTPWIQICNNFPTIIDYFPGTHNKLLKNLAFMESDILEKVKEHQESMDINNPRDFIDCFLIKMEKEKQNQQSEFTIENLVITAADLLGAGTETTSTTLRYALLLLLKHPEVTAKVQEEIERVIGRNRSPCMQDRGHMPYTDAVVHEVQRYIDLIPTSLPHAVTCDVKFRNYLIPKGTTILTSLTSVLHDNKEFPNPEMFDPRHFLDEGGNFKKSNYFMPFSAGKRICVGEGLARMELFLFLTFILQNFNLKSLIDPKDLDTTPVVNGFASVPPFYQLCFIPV

Drug uptake [1]: 76% | IC50 (Cytochrome P450 2C19): 23.3 µM
Structure (SMILES): NCCCC[C@H](NC(=O)C(NC(=O)[C@H](Cc1c[nH]c2ccccc12)NC(=O)[C@H](CCCCN)NC(=O)[C@H](CCCCN)NC(=O)[C@H](Cc1c[nH]c2ccccc12)NC(=O)[C@H](Cc1c[nH]c2ccccc12)NC(=O)[C@H](CCCCN)NC(=O)[C@@H](N)CCCCN)C(c1ccccc1)c1ccccc1)C(N)=O (some centres not stated) (H-KKWWKKW[ξDip]K-NH2)
